# In the library only some 4.5% were active in any assay of this set; here they are far more common.
# NF-kB neuron act: compounds increasing NF-kB expression in human neuronal cells | NF-kB reporter expression; active compounds read high | fold change at 12.5 µM | 190,000 tested, 1.6% active; in the data active means fold change above about 3.3
# STAT1 activator: activators of IFN-gamma induced STAT1 signaling. NIH 3T3 STAT1-luciferase reporter, luminescence; 100% = IFN-gamma alone, no compound. AID 932. 200,000 tested, 2.6% active. activation (% of control), % at 5.5 µM;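 active means activation above the screen-wide mean activation plus 3 SD, cut at about 130% in these data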;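 further: raw ratio to IFN-gamma control signal so 100% means no change and 0% no light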
# APP 5'UTR act: activates APP 5'UTR luciferase reporter. 190,000 tested, 1% active. SH-SY5Y APP 5'UTR luciferase reporter, luminescence; zero percent = DMSO vehicle wells. activation, % at 2 µM;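 active means activation above a set limit, based on mean plus 3 SD of controls, cut at about 140% in these data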
# MDM2 E3 inh: blocks human Mdm2 ubiquitin ligase activity | Q00987 | cell-based MDM2 ubiquitination luciferase reporter, 2 h; 0 = plate control, 100 = twice control, blank-subtracted | signal enhancement, % at 5 µM | 210,000 tested, 0.11% active | AID 1230;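 active means signal enhancement of 30% or more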;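 further: luminescence tracks abundance of the self-degrading MDM2-luciferase fusion protein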
#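 test system = mammalian cells stably expressing self-ubiquitinating, self-degrading MDM2 E3–luciferase fusion | quantity = 2000 cells/well | incubation = cell settling 4 h, compound treatment 2 h, both 37 °C | signal = luminescence with SteadyLite reagent, 15 min at room temperature | evaluation = % enhancement relative to plate controls after blank subtraction | benchmarks = plate controls and plate blanks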
# PERK inhibitor: blocks human PERK kinase | AID 1416 | Q9NZJ5 | CHO PERK-DD fusion, SEAP luminescence translation reporter | 220,000 tested, 0.17% active | inhibition, % at 5.6 µM;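 active means inhibition above the mean inhibition of all tested compounds plus 3 SD, set separately per screening campaign, cut at about 2.9% in these data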;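 further: PERK kinase domain activated by AP20187 dimerizer at 100 nM; 0% = DMSO with dimerizer and 100% = rapamycin at 8.4 µM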
# Target sequence (Q9NZJ5 whole entry, looked up, the tested form may be a part): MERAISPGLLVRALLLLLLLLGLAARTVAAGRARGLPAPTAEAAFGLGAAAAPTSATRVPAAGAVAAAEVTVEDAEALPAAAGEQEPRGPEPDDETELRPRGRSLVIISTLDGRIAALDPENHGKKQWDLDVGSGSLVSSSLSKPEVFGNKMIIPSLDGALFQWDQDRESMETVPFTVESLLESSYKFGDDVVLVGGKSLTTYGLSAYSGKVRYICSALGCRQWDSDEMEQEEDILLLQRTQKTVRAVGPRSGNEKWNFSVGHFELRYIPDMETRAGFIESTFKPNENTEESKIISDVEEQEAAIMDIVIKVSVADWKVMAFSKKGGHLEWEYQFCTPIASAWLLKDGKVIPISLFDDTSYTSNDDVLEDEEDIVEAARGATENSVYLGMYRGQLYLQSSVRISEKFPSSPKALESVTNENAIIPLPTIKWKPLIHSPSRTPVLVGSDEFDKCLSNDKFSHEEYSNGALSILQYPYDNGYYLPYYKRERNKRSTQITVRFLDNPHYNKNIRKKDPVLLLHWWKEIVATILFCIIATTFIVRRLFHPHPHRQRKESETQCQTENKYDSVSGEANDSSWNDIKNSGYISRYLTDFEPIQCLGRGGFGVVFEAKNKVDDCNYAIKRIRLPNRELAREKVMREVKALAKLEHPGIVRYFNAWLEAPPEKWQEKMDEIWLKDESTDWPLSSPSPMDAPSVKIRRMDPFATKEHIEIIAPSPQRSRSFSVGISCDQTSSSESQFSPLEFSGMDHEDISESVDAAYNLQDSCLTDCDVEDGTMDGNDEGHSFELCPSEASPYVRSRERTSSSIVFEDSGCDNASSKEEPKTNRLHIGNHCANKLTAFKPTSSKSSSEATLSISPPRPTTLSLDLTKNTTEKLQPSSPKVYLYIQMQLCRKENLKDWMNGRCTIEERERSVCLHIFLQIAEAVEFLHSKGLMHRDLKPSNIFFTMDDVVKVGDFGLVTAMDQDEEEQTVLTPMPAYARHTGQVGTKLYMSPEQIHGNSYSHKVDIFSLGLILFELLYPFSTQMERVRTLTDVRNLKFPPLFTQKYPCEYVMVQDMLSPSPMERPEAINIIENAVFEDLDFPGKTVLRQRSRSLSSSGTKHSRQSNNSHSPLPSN
# AHR act: activates the human aryl hydrocarbon receptor | AHR-responsive luciferase reporter cells, luminescence | P35869 | AID 2796 | 320,000 tested, 2.5% active | activation, % at 5 µM; in the data active means activation above about 47%;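 further: 0% = vehicle wells and 100% = reference agonist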
# * hit, by the source's call; / = not tested or not shown.
SMILES,NF-kB neuron act,STAT1 activator,APP 5'UTR act,MDM2 E3 inh,PERK inhibitor,AHR act
Cc1cccc(C(=O)NNC(=S)NC(=O)c2cccs2)c1,/,/,/,/,/,21
CC(=O)Nc1ccc(-c2nc3c(C)cccc3[nH]2)cc1,3.8*,130*,169*,-20,0,47
COC(=O)c1ccc(/C=N/NC(=O)c2cccc(F)c2)cc1,2.6,130*,98,5,1,4
O=C(O)CSc1nnc(-c2ccc3c(c2)OCO3)o1,1.2,98,17,1,0,0
Clc1ccccc1-c1nnc(-c2ccc3c(c2)OCO3)o1,7.4*,111,125,-6,0,-4
C=CC[C@H](CC(=O)OC(C)(C)C)C(=O)OC[C@H]1CCCN1C(=O)[C@@H](CC=C)CC(=O)N(CCO)Cc1ccccc1,/,/,/,/,/,-1
O=S(=O)(c1ccc(NCc2ccccc2)cc1)N1CCOCC1,/,/,/,/,/,0
COC(=O)c1c(-c2ccc3ccccc3c2)csc1NC(=O)Cc1ccc(OC)c(OC)c1,0.4,95,-2,-11,-1,0
COc1ccc(C(=O)N/N=C/c2ccccc2C(=O)O)cc1OC,/,/,/,/,1,5
CC(=O)N1N=C(c2ccc(Cl)cc2)OC1c1ccc(C(C)C)cc1 (stereo unspecified),1.6,133*,-10,-6,0,3
Cc1ccc(C(=O)OCc2nnc(-c3ccc(Br)cc3)o2)cc1,0.99,104,-8,-8,0,3
COc1ccc(/C=C(/C#N)c2cccnc2)cc1OC,0.81,104,23,/,0,64*
CC1=CN2C(=N)/C(=C/c3ccc([N+](=O)[O-])o3)C(=O)N=C2S1,1.8,101,-48,0,1,6
COc1ccc(-c2c(-c3ccsc3)oc3ccc(N4CCOCC4)cc23)cn1,/,/,/,/,/,59*
COc1cc(NC(=O)c2cc3cccc(OC)c3o2)cc(C(=O)Nc2cccc(C(F)(F)F)c2)c1,/,/,/,21,/,73*
COc1ccc(C2=NCCn3nc4ccccc4c32)cc1,/,/,/,/,/,54*
Cc1cc(C(=O)N/N=C/c2cc(Br)ccc2OC(=O)c2ccc(Br)cc2)n[nH]1,1.5,102,-32,-13,1,50*
O=C(NCc1ccccc1Cl)[C@@H]1CCCN1S(=O)(=O)c1ccc(Cl)cc1,/,/,/,/,/,-1
Cc1ccc(NC(=O)c2ccco2)c([N+](=O)[O-])c1,/,139*,39,-2,0,-2
COc1ccc(/C=N/NC(=O)CCn2c3ccccc3c3ccccc32)cc1OC,1.3,98,-3,2,2,69*
COC(=O)c1ccc(C2NC(=O)c3c(sc(C)c3C)N2)cc1 (stereo unspecified),/,/,/,-12,0,18
O=C(CSc1nc2c(sc3ccccc32)c(=O)n1-c1ccccc1)NCc1ccco1,0.92,98,2,3,-1,113*
Cc1ccc(OCc2ccc(-c3ccccc3)cc2)c([N+](=O)[O-])n1,/,/,/,/,/,-7
Cc1ccc(/C(C#N)=C\c2cn(C)c3ccccc23)cc1,1.9,112,-4,-5,1,75*
CCn1c2ccccc2c2cc(NC(=O)c3cc(C)on3)ccc21,0.78,104,11,-4,0,53*
SMILES,NF-kB neuron act,STAT1 activator,APP 5'UTR act,MDM2 E3 inh,PERK inhibitor,AHR act
CC(=O)OCCNc1nc(-c2ccccc2)nc2ccccc12,0.94,89,-6,-15,0,58*
Cc1ccc(O)c(CNc2cnc3ccccc3c2)c1,/,/,/,/,/,10
COc1cccc(CNC(=O)COC(=O)C2CCN(c3ccc(C(F)(F)F)cn3)CC2)c1,/,/,/,/,/,1
COc1ccc(/C=C/C(=O)Nc2cccc(C(C)=O)c2)cc1,2,130*,50,-16,0,6
CC(=O)c1ccc(OCc2ccc(Oc3c(Cl)cccc3[N+](=O)[O-])cc2)cc1,1,102,32,-2,1,1
COc1cc(/C=N/Nc2ccccn2)cc(OC)c1O,1.9,107,-15,-10,0,24
Nc1nnc(CC(=O)N/N=C/c2cccc(OCCOc3ccccc3)c2)s1,1.5,129*,90,-14,0,23
O=C(Nc1cccc2ncccc12)c1ccc(-c2ccc(Br)cc2)o1,1.1,101,17,-6,1,53*
O=C(CC1NCCN(Cc2ccccc2)C1=O)Nc1ccc(Cl)cc1 (stereo unspecified),/,/,/,-9,1,0
O=S(=O)(NN1CCOCC1)c1ccc(Br)cc1,/,/,/,/,/,-1
CCN1C(=O)N[C@@H](CCc2ccccc2)C(C(C)=O)=C1C,/,/,/,/,/,1
CCc1nc(Nc2ccc3c(c2)OCO3)c2oc3ccccc3c2n1,0.38,110,-13,-22,0,96*
CN1/C(=C/C2CC(=O)N(c3ccc([N+](=O)[O-])cc3)C2=O)C(C)(C)c2ccccc21 (stereo unspecified),1.1,101,/,5,0,0
Cn1cc(CN2CCN(CC(C)(C)C)C(CCO)C2)c2ccccc21 (stereo unspecified),/,/,/,/,/,7
CC(NC(=O)COC(=O)c1ccc([N+](=O)[O-])o1)c1ccccc1 (stereo unspecified),/,/,/,/,/,0
CN(/N=C/C=C/c1ccccc1)c1cc(=O)n(C)c(=O)[nH]1,1.2,104,22,17,2,70*
Cc1cc(C(C)(C)C)cc(C)c1C[n+]1ccc2ccccc2c1,/,/,/,/,/,-1
CCOC(=O)c1c(-c2ccccc2Cl)cn2ccccc12,1.1,92,-9,-1,0,0
Cc1c(N=C2NN=C(c3c[nH]c4ccccc34)CS2)c(=O)n(-c2ccccc2)n1C,/,/,/,-10,0,56*
Cc1ccc(-c2cc(C(=O)N/N=C/C=C/c3ccccc3)n[nH]2)s1,1.2,110,16,-10,1,34
COC(=O)c1scc(C)c1NS(=O)(=O)c1ccc(NC(C)=O)cc1,/,/,/,-9,1,-1
Cc1ccc(NC(=S)c2ccncc2)c(C)c1,/,/,/,/,/,2
C/C(N)=C(/C#N)C(=O)CSc1nnc(-c2ccc(OC(F)F)cc2)o1,4.8*,148*,113,-9,-1,14
O=C(Nc1ccc(-c2cn3ccsc3n2)cc1)C1CC1,3.2,111,83,9,1,8
O=C1CCN(C(=O)/C=C/c2ccccc2)c2ccccc21,1.9,129*,15,-4,1,7
CCOC(=O)C1=C(CSc2nncn2C)NC(=O)NC1c1cc(OCC)ccc1OCC (stereo unspecified),1.2,102,1,-16,0,2
c1ccc(CSc2cc3ccccc3[nH]2)cc1,/,/,/,/,/,23
Cc1cc(C)n(-c2c(C)[nH]c3ccccc23)n1,1,83,7,2,2,4
